From ChEMBL document CHEMBL4118256, “Second Generation of Mannich Base-Type Derivatives with in Vivo Activity against Trypanosoma cruzi” (J Med Chem, 2018)
pIC50: −log10 of the molar value.

What was measured:
[1] = tested on: Vero; experiment: Cytotoxicity against African green monkey Vero cells assessed as reduction in cell viability after 72 hrs by resazurin dye based assay; settings: Chlorocebus sabaeus
Outline: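 Vero monkey kidney cells grown at 37 °C, 5 % CO2, in RPMI with 10 % heat-inactivated FBS. Seeded at 1.25 × 10^4 mL-1 with compound at 1000 to 1 µM (DMSO 0.01 % v/v). After 48 h, resazurin added for a further 24 h, then SDS. Absorbance read at 570/600 nm. IC50 from triplicates in four separate determinations.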

[2] = Selectivity index, ratio of IC50 for African green monkey Vero cells to IC50 for Trypanosoma cruzi MHOM/Pe/2011/Arequipa DTU 5 epimastigotes; format: toxicity; settings: read-out: Ratio IC50
Outline: (§1)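 SI is Vero IC50 divided by the IC50 for the stated parasite form. For Vero cytotoxicity, cells were seeded at 1.25×10^4 mL^-1 with compounds at 1000–1 µM, incubated 48 h, then given resazurin for a further 24 h (72 h total), with absorbance read at 570/600 nm. Triplicate, four determinations.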

[3] = Selectivity index, ratio of IC50 for African green monkey Vero cells to IC50 for Trypanosoma cruzi TINF/CH/1956/Tulahuen DTU 6 epimastigotes; format: toxicity; settings: read-out: Ratio IC50; outline: as §1
[4] = Selectivity index, ratio of IC50 for African green monkey Vero cells to IC50 for Trypanosoma cruzi IRHOD/CO/2008/SN3 DTU 1 epimastigotes; format: toxicity; settings: read-out: Ratio IC50; outline: as §1
[5] = tested on: Trypanosoma cruzi; experiment: Trypanocidal activity against Trypanosoma cruzi MHOM/Pe/2011/Arequipa DTU 5 epimastigotes after 48 hrs by resazurin dye based assay; format: functional, organism-based; settings: MHOM/Pe/2011/Arequipa DTU 5, 48 h
Outline: (§2)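 Exponential-phase epimastigotes were seeded at 5×10^5 mL^-1 with compounds at 100–0.2 µM (DMSO 0.01% v/v) at 28 °C. After 48 h, resazurin was added for another 24 h. SDS was then added and absorbance read at 570 and 600 nm.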

[6] = tested on: Trypanosoma cruzi; experiment: Trypanocidal activity against Trypanosoma cruzi TINF/CH/1956/Tulahuen DTU 6 epimastigotes after 48 hrs by resazurin dye based assay; format: functional, organism-based; settings: TINF/CH/1956/Tulahuen DTU 6, 48 h; outline: as §2
[7] = tested on: Trypanosoma cruzi; experiment: Trypanocidal activity against Trypanosoma cruzi IRHOD/CO/2008/SN3 DTU 1 epimastigotes after 48 hrs by resazurin dye based assay; format: functional, organism-based; settings: IRHOD/CO/2008/SN3 DTU 1, 48 h; outline: as §2

| SMILES | pIC50 [1] | selectivity ratio [2] | selectivity ratio [3] | selectivity ratio [4] | pIC50 [5] | pIC50 [6] | pIC50 [7] |
| --- | --- | --- | --- | --- | --- | --- | --- |
| O=C(CCN1CCN(c2ccc([N+](=O)[O-])cc2)CC1)c1ccc(C(F)(F)F)cc1 | 4.12 | 5.6 | 5 | 3.8 | 4.87 | 4.82 | 4.70 |
| O=C(CCN1CCN(c2ccc([N+](=O)[O-])cc2)CC1)c1ccc(F)cc1 | 3.96 | 1.7 | 1.4 | 2 | 4.18 | 4.11 | 4.26 |
| O=C(CCN1CCN(c2ccc(Cl)cc2)CC1)c1ccc(F)c(Br)c1 | 3.69 | 7.7 | 6.7 | 5.9 | 4.58 | 4.51 | 4.45 |
| O=C(CCN1CCN(c2ccc(F)cc2)CC1)c1ccc(OC(F)(F)F)cc1 | 4.15 | 0.8 | 1.3 | 2.5 | 4.07 | 4.28 | 4.56 |
| COc1ccc(C(=O)CCN2CCN(Cc3cccc(C)c3)CC2)cc1OC | 4.28 | 2.7 | 1.8 | 2.2 | 4.71 | 4.55 | 4.62 |
| O=C(CCN1CCN(c2ccc(C(F)(F)F)cc2)CC1)c1ccc(F)c(Br)c1 | 4.18 | 1.4 | 2.6 | 3.2 | 4.33 | 4.59 | 4.68 |
| O=C(CCN1CCN(c2ccc(F)cc2)CC1)c1ccc(Cl)c(F)c1 | 3.98 | 2.7 | 2.3 | 1.4 | 4.40 | 4.34 | 4.12 |
| O=C(CCN1CCN(c2ccc(C(F)(F)F)cc2)CC1)c1ccc(Cl)c(F)c1 | 4.13 | 2.7 | 1.1 | 1.5 | 4.56 | 4.18 | 4.31 |
| O=C(CCN1CCN(c2ccc([N+](=O)[O-])cc2)CC1)c1ccc(F)c(Cl)c1 | 3.94 | 3.4 | 2.8 | 2.3 | 4.47 | 4.38 | 4.29 |
| O=C(CCN1CCN(c2ccc(F)cc2)CC1)c1ccc(F)c(Br)c1 | 3.45 | 9.1 | 8.5 | 8.3 | 4.41 | 4.38 | 4.37 |
| O=C(CCN1CCN(c2ccccc2F)CC1)c1ccc(F)cc1 | 4.31 | 1.3 | 0.9 | 0.9 | 4.42 | 4.27 | 4.28 |
| O=C(CCN1CCN(c2ccc(C(F)(F)F)cc2)CC1)c1ccc(OC(F)(F)F)cc1 | 4.19 | 1.3 | 0.8 | 1.7 | 4.29 | 4.06 | 4.42 |
| O=C(CCN1CCN(c2ccc(C(F)(F)F)cc2)CC1)c1ccc(F)c(F)c1 | 4.85 | 0.4 | 0.3 | 0.5 | 4.48 | 4.27 | 4.54 |
| COc1ccc(N2CCN(CCC(=O)c3ccc(F)cc3)CC2)cc1 | 4.50 | 1.3 | 0.8 | 1.4 | 4.61 | 4.41 | 4.65 |
| O=C(CCN1CCN(c2ccc(C(F)(F)F)cc2)CC1)c1ccc(C(F)(F)F)cc1 | 4.31 | 2 | 1.1 | 1.4 | 4.61 | 4.37 | 4.46 |
